The subject of data set [1] is HeLa. Briefly: Tumor promoter activity in human HeLa cells assessed as enhancement of incorporation of 32Pi into phospholipid per mg of protein at 1 nM. It counts as ADME, cell-based. Particulars: 0.001 µM. A digest of the protocol:
(§1)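 HeLa cells treated with compound in 0.2% DMSO (vehicle control). Radioactive inorganic phosphate (32Pi) uptake into phospholipids measured by a previously reported method with slight modifications. Results given as cpm per mg protein relative to the DMSO control, with standard deviation. Compound tested at 10^-10 to 10^-7 M.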

Data set [2] deals with HeLa. Kind of data set: Tumor promoter activity in human HeLa cells assessed as enhancement of incorporation of 32Pi into phospholipid per mg of protein at 0.1 uM. It counts as ADME, cell-based. A digest of the protocol:
as §1

Data set [3] relates to HeLa. Briefly: Tumor promoter activity in human HeLa cells assessed as enhancement of incorporation of 32Pi into phospholipid per mg of protein at 10 nM. Particulars: 0.01 µM. It counts as ADME, cell-based. A digest of the protocol:
as §1

In data set [4] the test system is HeLa. Briefly: Tumor promoter activity in human HeLa cells assessed as enhancement of incorporation of 32Pi into phospholipid per mg of protein at 0.1 nM. The format is ADME, cell-based. The following applies: 0.0001 µM. A digest of the protocol:
as §1

Data set [5] in a line: Displacement of [3H]TPA from phorbol ester receptor in ICR mouse epidermal particulate. A digest of the protocol:
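Competition for specific [3H]-TPA binding to a particulate fraction from dorsal epidermis of female ICR mice, by the cold Me2CO filter method with slight modifications. IC50 (concentration giving 50% inhibition) found by probit analysis. Because IC50 drifts between particulate preparations, all compounds were run together on one fraction. Value reported as log 1/M.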

As to `C=C[C@@]1(C)CC[C@](C)(C(C)C)c2cc3c4c(c[nH]c4c21)C[C@@H](CO)NC(=O)[C@H](C(C)C)N3C`, the relative 32Pi incorporation in data set [1] came out at 1.82; in data set [2], 7.46; in data set [3], 6.72; in data set [4], 1.19.

Take `C=C[C@](C)(CCC=C(C)C)c1ccc2c3c(c[nH]c13)C[C@@H](CO)NC(=O)[C@H](C(C)C)N2C`: the relative 32Pi incorporation in data set [1] stood at 1.57; in data set [2] it was 8.36; in data set [3], 4.59; in data set [4], 1.05.

`CC(C)=CCC/C(C)=C/Cc1ccc2c3c(c[nH]c13)C[C@@H](CO)NC(=O)[C@H](C(C)C)N2C`: the relative 32Pi incorporation in data set [1] was found to be 1.41; in data set [2], 6.64; in data set [3] it was 2.61; in data set [4], 0.97. Also, the pIC50 in data set [5] was 8.05.

(Values after ChEMBL document CHEMBL1149047, “New teleocidin-related metabolites, (-)-7-geranylindolactam V and blastmycetin F, from Streptoverticillium blastmyceticum” (J Nat Prod, 1994).)
